Laboratory results as given in ChEMBL document CHEMBL3045605, “Synthesis and anticancer evaluation of novel 3,5-diaryl-thiazolo[4,5-d]pyrimidin-2-one derivatives” (2013).
Each block holds one molecule with its values, some of them ahead of it.

Assays:
Assay type in all cases: functional
HCT-116 [1] = test: Anticancer activity against Homo sapiens (human) HCT116 cells assessed as cell growth at 10 uM by SRB assay; conditions: read-out: Activity
Procedure, shortened: (§1)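 NCI 60-cell human tumour panel (nine cancer types) screened at one concentration, 10−5 M. Cell growth estimated by sulforhodamine B protein staining and reported as percent growth of treated cells relative to untreated controls.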

SR [2] = test: Anticancer activity against Homo sapiens (human) SR cells assessed as cell growth at 10 uM by SRB assay; conditions: read-out: Activity
Procedure, shortened: (§2)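 NCI 60-cell human tumour panel (leukemia, melanoma, lung, colon, CNS, breast, ovarian, prostate, renal lines) given a single 10−5 M dose. Growth is expressed as percent growth of treated cells relative to untreated controls, with cell growth/viability estimated by sulforhodamine B protein staining.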

K562 [3] = test: Anticancer activity against Homo sapiens (human) K562 cells assessed as cell growth at 10 uM by SRB assay; conditions: read-out: Activity; procedure, shortened: as §1
CAKI-1 [4] = test: Anticancer activity against Homo sapiens (human) CAKI-1 cells assessed as cell growth at 10 uM by SRB assay; conditions: read-out: Activity; procedure, shortened: as §1
NCI-H522 [5] = test: Anticancer activity against Homo sapiens (human) NCI-H522 cells assessed as cell growth at 10 uM by SRB assay; conditions: read-out: Activity
Procedure, shortened: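 Single-dose screen in the NCI 60-human-tumour-cell-line panel (nine cancer types) at 10−5 M. Cell growth was estimated by sulforhodamine B protein staining and reported as percent growth of treated cells relative to untreated controls.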

CCRF-CEM [6] = test: Anticancer activity against Homo sapiens (human) CCRF-CEM cells assessed as cell growth at 10 uM by SRB assay; conditions: read-out: Activity; procedure, shortened: as §1
LOX IMVI = test: Anticancer activity against Homo sapiens (human) LOXIMVI cells assessed as cell growth at 10 uM by SRB assay; conditions: read-out: Activity; procedure, shortened: as §1
SW-620 [7] = test: Anticancer activity against Homo sapiens (human) SW620 cells assessed as cell growth at 10 uM by SRB assay; conditions: read-out: Activity; procedure, shortened: as §2
COLO 205 = test: Anticancer activity against Homo sapiens (human) COLO205 cells by SRB assay
Procedure, shortened: (§3)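 NCI 60-line panel, five tenfold dilutions from 10−4 to 10−8 M, growth read by sulforhodamine B staining against untreated controls. From the dose–response per line: GI50 (molar concentration giving half growth inhibition), TGI (molar concentration giving total growth inhibition, cytostatic) and LC50 (molar concentration killing 50% of initial cells, cytotoxic).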

NCI-H460 = test: Anticancer activity against Homo sapiens (human) NCI-H460 cells by SRB assay
Procedure, shortened: (§4)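 Five-dose NCI 60-cell-line panel testing at tenfold dilutions from 10−4 to 10−8 M, with growth read by sulforhodamine B protein staining. For each cell line: GI50 is the molar concentration giving half growth inhibition; TGI is total growth inhibition (cytostatic); LC50 is the molar concentration killing 50% of the initial cells (cytotoxic).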

NCI-H522 [8] = test: Anticancer activity against Homo sapiens (human) NCI-H522 cells by SRB assay; procedure, shortened: as §4
[9] = Anticancer activity against Homo sapiens (human) NCI-322M cells by SRB assay; procedure, shortened: as §4
HOP-92 = test: Anticancer activity against Homo sapiens (human) HOP92 cells by SRB assay; procedure, shortened: as §3
NCI-H23 = test: Anticancer activity against Homo sapiens (human) NCI-H23 cells by SRB assay; procedure, shortened: as §4
HOP-62 = test: Anticancer activity against Homo sapiens (human) HOP62 cells by SRB assay; procedure, shortened: as §3
A549 = test: Anticancer activity against Homo sapiens (human) A549/ATCC cells by SRB assay; procedure, shortened: as §3
EKVX = test: Anticancer activity against Homo sapiens (human) EKVX cells by SRB assay; procedure, shortened: as §3
SR [10] = test: Anticancer activity against Homo sapiens (human) SR cells by SRB assay
Procedure, shortened: (§5)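 NCI five-dose follow-up on the 60-line human tumour panel at tenfold dilutions from 10−4 to 10−8 M, with growth read by sulforhodamine B protein assay against untreated controls. For each cell line, GI50 (half growth inhibition), TGI (total growth inhibition) and LC50 (50% death of initial cells) are calculated as molar concentrations.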

[11] = Anticancer activity against Homo sapiens (human) RPMI8266 cells by SRB assay; procedure, shortened: as §4
K562 [12] = test: Anticancer activity against Homo sapiens (human) K562 cells by SRB assay; procedure, shortened: as §3
CCRF-CEM [13] = test: Anticancer activity against Homo sapiens (human) CCRF-CEM cells by SRB assay; procedure, shortened: as §3
ACHN = test: Anticancer activity against Homo sapiens (human) ACHN cells by SRB assay; procedure, shortened: as §3
786-0 = test: Anticancer activity against Homo sapiens (human) 786-0 cells by SRB assay; procedure, shortened: as §3
NCI/ADR-RES = test: Anticancer activity against Homo sapiens (human) NCI/ADR-RES cells by SRB assay; procedure, shortened: as §4
SK-OV-3 = test: Anticancer activity against Homo sapiens (human) SKOV3 cells by SRB assay; procedure, shortened: as §4
OVCAR-8 = test: Anticancer activity against Homo sapiens (human) OVCAR8 cells by SRB assay; procedure, shortened: as §4
OVCAR-5 = test: Anticancer activity against Homo sapiens (human) OVCAR5 cells by SRB assay; procedure, shortened: as §4
OVCAR-4 = test: Anticancer activity against Homo sapiens (human) OVCAR4 cells by SRB assay; procedure, shortened: as §4
OVCAR-3 = test: Anticancer activity against Homo sapiens (human) OVCAR3 cells by SRB assay; procedure, shortened: as §4
IGROV-1 = test: Anticancer activity against Homo sapiens (human) IGROV1 cells by SRB assay; procedure, shortened: as §3
UACC-62 = test: Anticancer activity against Homo sapiens (human) UACC62 cells by SRB assay; procedure, shortened: as §5
SK-MEL-5 = test: Anticancer activity against Homo sapiens (human) SK-MEL-5 cells by SRB assay; procedure, shortened: as §4
UACC-257 = test: Anticancer activity against Homo sapiens (human) UACC257 cells by SRB assay; procedure, shortened: as §5
SK-MEL-28 = test: Anticancer activity against Homo sapiens (human) SK-MEL-28 cells by SRB assay; procedure, shortened: as §4
SK-MEL-2 = test: Anticancer activity against Homo sapiens (human) SK-MEL-2 cells by SRB assay; procedure, shortened: as §4
MDA-MB-435 = test: Anticancer activity against Homo sapiens (human) MDA-MB-435 cells by SRB assay; procedure, shortened: as §4
M14 = test: Anticancer activity against Homo sapiens (human) M14 cells by SRB assay; procedure, shortened: as §3
Malme-3M = test: Anticancer activity against Homo sapiens (human) MALME-3M cells by SRB assay; procedure, shortened: as §3
SNB-75 = test: Anticancer activity against Homo sapiens (human) SNB75 cells by SRB assay; procedure, shortened: as §4
U-251 = test: Anticancer activity against Homo sapiens (human) U251 cells by SRB assay; procedure, shortened: as §5
SNB-19 = test: Anticancer activity against Homo sapiens (human) SNB19 cells by SRB assay; procedure, shortened: as §4
SF-539 = test: Anticancer activity against Homo sapiens (human) SF539 cells by SRB assay; procedure, shortened: as §4
SF-295 = test: Anticancer activity against Homo sapiens (human) SF295 cells by SRB assay; procedure, shortened: as §4
SF-268 = test: Anticancer activity against Homo sapiens (human) SF268 cells by SRB assay; procedure, shortened: as §4
KM12 = test: Anticancer activity against Homo sapiens (human) KM12 cells by SRB assay; procedure, shortened: as §3
SW-620 [14] = test: Anticancer activity against Homo sapiens (human) SW620 cells by SRB assay; procedure, shortened: as §5
HT-29 = test: Anticancer activity against Homo sapiens (human) HT-29 cells by SRB assay; procedure, shortened: as §3
HCT-15 = test: Anticancer activity against Homo sapiens (human) HCT15 cells by SRB assay; procedure, shortened: as §3
HCT-116 [15] = test: Anticancer activity against Homo sapiens (human) HCT116 cells by SRB assay; procedure, shortened: as §3
T47D = test: Anticancer activity against Homo sapiens (human) T47D cells by SRB assay; procedure, shortened: as §5
BT-549 = test: Anticancer activity against Homo sapiens (human) BT549 cells by SRB assay; procedure, shortened: as §3
Hs-578T = test: Anticancer activity against Homo sapiens (human) Hs 578T cells by SRB assay; procedure, shortened: as §3
MCF7 = test: Anticancer activity against Homo sapiens (human) MCF7 cells by SRB assay; procedure, shortened: as §3
DU-145 = test: Anticancer activity against Homo sapiens (human) DU145 cells by SRB assay; procedure, shortened: as §3
RXF 393 = test: Anticancer activity against Homo sapiens (human) RXF393 cells by SRB assay; procedure, shortened: as §4
PC-3 = test: Anticancer activity against Homo sapiens (human) PC3 cells by SRB assay; procedure, shortened: as §4
UO-31 = test: Anticancer activity against Homo sapiens (human) UO31 cells by SRB assay; procedure, shortened: as §5
SN12C = test: Anticancer activity against Homo sapiens (human) SN12C cells by SRB assay; procedure, shortened: as §4
TK-10 = test: Anticancer activity against Homo sapiens (human) TK10 cells by SRB assay; procedure, shortened: as §5
CAKI-1 [16] = test: Anticancer activity against Homo sapiens (human) CAKI-1 cells by SRB assay; procedure, shortened: as §3
A498 = test: Anticancer activity against Homo sapiens (human) A498 cells by SRB assay; procedure, shortened: as §3

Compound: O=c1sc2c(Cl)nc(-c3ccc(F)cc3)nc2n1-c1ccccc1
growth at 10 µM (HCT-116 [1]): 40.5%
growth at 10 µM (SR [2]): 28.6%
growth at 10 µM (K562 [3]): 35.8%
growth at 10 µM (CAKI-1 [4]): 41.8%

Compound: O=c1[nH]c(-c2ccccc2)nc2c1sc(=O)n2-c1ccccc1
growth at 10 µM (CAKI-1 [4]): 26.8%

Compound: O=c1sc2c(Cl)nc(-c3ccc(Cl)cc3)nc2n1-c1ccccc1
growth at 10 µM (HCT-116 [1]): 29.3%
growth at 10 µM (NCI-H522 [5]): 5.19%
growth at 10 µM (SR [2]): 21.5%
growth at 10 µM (K562 [3]): 34.6%
growth at 10 µM (CCRF-CEM [6]): 33.6%
growth at 10 µM (LOX IMVI): 24.4%
growth at 10 µM (SW-620 [7]): 47.6%

GI50 (COLO 205): 2510 nM
GI50 (NCI-H460): 1000 nM
GI50 (NCI-H522 [8]): 2000 nM
GI50 (NCI-H23): 3160 nM
GI50 (A549): 5010 nM
GI50 (K562 [12]): 100000 nM
GI50 (CCRF-CEM [13]): 316 nM
GI50 (ACHN): 3980 nM
GI50 (786-0): 1580 nM
GI50 (SK-OV-3): 501 nM
GI50 (OVCAR-8): 398 nM
GI50 (OVCAR-5): 501 nM
GI50 (OVCAR-4): 5010 nM
GI50 (OVCAR-3): 1580 nM
GI50 (SK-MEL-5): 2510 nM
GI50 (SK-MEL-28): 6310 nM
GI50 (SK-MEL-2): 1580 nM
GI50 (MDA-MB-435): 501 nM
GI50 (U-251): 10000 nM
GI50 (SW-620 [14]): 3980 nM
GI50 (HT-29): 1260 nM
GI50 (HCT-15): 2510 nM
GI50 (HCT-116 [15]): 631 nM
GI50 (T47D): 10000 nM
GI50 (BT-549): 1260 nM
GI50 (MCF7): 501 nM
GI50 (DU-145): 501 nM
GI50 (PC-3): 3160 nM
Compound: Nc1nc2[nH]cnc2c(=S)[nH]1 [THIOGUANINE]
GI50 [9]: 25100 nM
GI50 (HOP-92): 1580 nM
GI50 (HOP-62): 794 nM
GI50 (EKVX): 3980 nM
GI50 (SR [10]): 631 nM
GI50 [11]: 1260 nM
GI50 (NCI/ADR-RES): 398 nM
GI50 (IGROV-1): 6310 nM
GI50 (UACC-62): 398 nM
GI50 (UACC-257): 6310 nM
GI50 (M14): 631 nM
GI50 (Malme-3M): 3160 nM
GI50 (SNB-75): 1000 nM
GI50 (SNB-19): 79400 nM
GI50 (SF-539): 631 nM
GI50 (SF-295): 1260 nM
GI50 (SF-268): 1260 nM
GI50 (KM12): 3160 nM
GI50 (Hs-578T): 6310 nM
GI50 (RXF 393): 501 nM
GI50 (UO-31): 794 nM
GI50 (SN12C): 7940 nM
GI50 (TK-10): 501 nM
GI50 (CAKI-1 [16]): 316 nM
GI50 (A498): 25100 nM
